Hits are enriched below; roughly 1.9% of the tested compounds scored in any of these assays.
HIF activator: HIF pathway transcriptional activators, primary screen, cell-based, U2OS HRE-luciferase, luminescence; U2OS HRE-luciferase reporter; normalized: DMSO 0%, desferrioxamine 100%; activation, % at 7.5 µM (by protocol); 300,000 tested, 0.32% active;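 active means mean activation of at least 10% of the iron chelator positive control signal, with at least half of replicates also reaching 10%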
proCasp7 act: procaspase-7 activators, primary screen, counter-screen for procaspase-3 activator project, biochemical, absorbance, HTS, human | Caspase-7 (Homo sapiens), P55210 | recombinant procaspase-7, Ac-DEVD-pNA absorbance 405 nm; D23A/D198A/D206A triple mutant, cannot self-cleave; scale: DMSO 0, 5 µM enzyme 100 | activation, % at 8.5 µM | 330,000 tested, 0.093% active;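 active means percent activation above the screen-wide mean plus 3 SD, cut at about 25% in these data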
Target sequence (P55210 whole entry D23A/D198A/D206A): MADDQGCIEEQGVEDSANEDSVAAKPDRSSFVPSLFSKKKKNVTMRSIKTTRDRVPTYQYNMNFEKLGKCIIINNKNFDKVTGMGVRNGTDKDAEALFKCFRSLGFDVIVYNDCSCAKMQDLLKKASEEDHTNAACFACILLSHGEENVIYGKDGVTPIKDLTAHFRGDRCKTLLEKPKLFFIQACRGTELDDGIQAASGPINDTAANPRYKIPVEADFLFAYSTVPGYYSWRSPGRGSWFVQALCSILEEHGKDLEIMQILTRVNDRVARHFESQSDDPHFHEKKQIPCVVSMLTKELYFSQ
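buffer or medium = Zinc-free HEPES/NaCl buffer, pH 7.4 | material = Procaspase-7 triple mutant (PC-7 D3A) | input = 2 µM procaspase-7 mutant as dispensed | signal = Epi-absorbance of released pNA at 405 nm, two timepoints | timing = 1 h preincubation, 2 h reaction | replicates = singlicate compound testing | evaluation = % activation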
procasp3 activ: activators of human procaspase-3 D3A mutant, primary screen, biochemical, absorbance, PC-3 D3A mutant, single concentration; Caspase-3 (Homo sapiens), P42574; recombinant procaspase-3 D3A, Ac-DEVD-pNA absorbance 405 nm; activation, % at 8.5 µM; 330,000 tested, 0.11% active;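 active means activation above the mean of all tested compounds plus 3 SD, cut at about 21% in these data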;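 further: 0% = DMSO alone and 100% = DMSO wells spiked with extra 5 µM PC-3 D3A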
Target sequence (P42574 whole entry D9A/D28A/D175A): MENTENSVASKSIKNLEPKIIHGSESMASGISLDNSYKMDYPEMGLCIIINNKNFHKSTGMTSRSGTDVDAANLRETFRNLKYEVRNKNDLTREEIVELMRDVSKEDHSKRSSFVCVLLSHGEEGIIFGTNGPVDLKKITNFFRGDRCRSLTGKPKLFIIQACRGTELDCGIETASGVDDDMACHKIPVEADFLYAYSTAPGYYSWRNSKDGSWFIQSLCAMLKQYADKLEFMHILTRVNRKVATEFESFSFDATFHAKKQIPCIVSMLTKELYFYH
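Compound: 8.5 µM single point, 0.8% DMSO / Material: Autoprocessing-dead procaspase-3 D3A mutant enzyme / Timing: 1 h preincubation plus 2 h reaction at 25 °C / Medium: Zinc-free HEPES/NaCl buffer with 0.01% Triton X-100 at pH 7.4 / Technique: 405 nm absorbance of p-nitroaniline, reads at 0 and 120 min / Repeats: one well per compound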
FXN GAA850 act: FXN promoter activators, primary screen, cell-based, luciferase luminescence, HEK293 lucGAA850; AID 540364, 2011; HEK293 lucGAA850 FXN promoter luciferase reporter, 24 h; percent of 10 µM SAHA response; 360,000 tested, 0.56% active; activation, % at 6 µM;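 active means activation above the average of all compounds screened plus 3 SD, cutoff fixed separately per campaign, cut at about 7.5% in these data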;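 further: 0% = DMSO wells and 100% = 10 µM SAHA wells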
Calb FLC: C. albicans growth inhibition with fluconazole, primary screen, CaCi-2 strain, Alamar Blue fluorescence. C. albicans CaCi-2 (fluconazole-resistant clinical isolate) + fluconazole, 48 h. growth inhibition, % (no concentration beside the values). 300,000 tested, 0.57% active. AID 1979, 2009;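 active means growth inhibition above about 58% in most replicates, limit read from the data, passing the limit was not always enough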;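 further: all wells also contain fluconazole at 8 µg/ml as a sub-toxic cotreatment; 0% = median of DMSO wells and 100% = median of geldanamycin control wells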
Neddyl block: inhibitors of cullin neddylation, primary screen, biochemical, TR-FRET, uHTS, NAE and Ubc12. NEDD8-conjugating enzyme Ubc12 (Homo sapiens) + NEDD8-activating enzyme E1 regulatory …. inhibition, % at 25 µM. 360,000 tested, 0.58% active; in the data active means inhibition above about 36%
Numbers without * were called inactive.

For CC(C)(C)n1nnnc1C1c2ccccc2C(=O)N1CCc1c[nH]c2ccccc12 (stereo not drawn) the results were Neddyl block -3.
Screening O=C(N/N=C/c1ccc(O)cc1O)c1ccc(NC(=O)C2CCCCC2)cc1 returned HIF activator -1, proCasp7 act 9, procasp3 activ 48*, FXN GAA850 act -3, Calb FLC -2 and Neddyl block 16.
For C[C@H](O)[C@@H]1C(=O)N2CCc3ccc(N4CCN(C)CC4)cc3[C@@H]2C[C@@H]1N(C)C(=O)c1ccco1 the results were FXN GAA850 act 0 and Neddyl block 3.
For O=C(c1ccc(C(F)(F)F)cc1)C1CCCN(C(=O)Cn2cncn2)C1 (stereo not drawn) the results were HIF activator 0, proCasp7 act 9, procasp3 activ 6, FXN GAA850 act -1, Calb FLC -6 and Neddyl block 0.
Screening O=C(NNc1ccc(O)cc1)c1ccc(Br)cc1 returned HIF activator 0, proCasp7 act 7, procasp3 activ 3, FXN GAA850 act 0, Calb FLC 95* and Neddyl block 3.
For COc1ccc2c(c1)c(C)cc[n+]2Cc1ccccc1 the results were HIF activator -1, FXN GAA850 act -2, Calb FLC 8 and Neddyl block 43*.
Screening Cc1ccc(CNC(=O)/C(C#N)=C\c2ccc(N(C)C)cc2)cc1 returned HIF activator -42, proCasp7 act -54, procasp3 activ 22* and Calb FLC -104.
`CCCCCCC1CCC(c2nc(-c3ccncc3)no2)CC1` (stereo not drawn) gave HIF activator 35*, proCasp7 act 0, procasp3 activ -5, FXN GAA850 act 0, Calb FLC 18 and Neddyl block -2.
Screening CCn1c(C(=O)NCCCc2ccccc2)cc2sccc21 returned HIF activator 0, proCasp7 act 6, procasp3 activ 4, FXN GAA850 act 3, Calb FLC -4 and Neddyl block -25.
For CCN(CC(=O)NCc1cccs1)C(=O)c1cccc(S(=O)(=O)N(CC)c2ccccc2)c1 the results were FXN GAA850 act 0 and Neddyl block 4.
CC[C@H](C)[C@H](NC(=O)OCc1ccccc1)C(=O)OCC(=O)N1CCN(c2ccc(OC)cc2)CC1 was read as FXN GAA850 act 0 and Neddyl block -5.
`COc1cccc(C=NNC(=O)c2ccncc2)c1O` gave FXN GAA850 act -4 and Neddyl block -12.
Screening CCOC(=O)CNC(=O)CSc1nnc(Cn2cnc3ccccc32)n1C returned HIF activator 12*, proCasp7 act 9, procasp3 activ -3, FXN GAA850 act 0, Calb FLC inconclusive and Neddyl block 5.
CC(c1ccccc1)N1CCn2c(nc3cc(NS(C)(=O)=O)ccc32)C1 (stereo not drawn) was read as HIF activator 0, proCasp7 act -2, procasp3 activ 3, FXN GAA850 act 0, Calb FLC 109* and Neddyl block 27.
CCN(CC)c1ccc2c(C)c(Cl)c(=O)oc2c1 was read as HIF activator 1, proCasp7 act -5, procasp3 activ -5, FXN GAA850 act 4 and Calb FLC 2.
`CC(=O)c1ccc(N(C(=O)c2csnn2)C(C(=O)NC(C)(C)C)c2cccs2)cc1` (stereo not drawn) gave HIF activator 35*, proCasp7 act 3, procasp3 activ -11, FXN GAA850 act -1, Calb FLC -3 and Neddyl block -4.
Cc1ccc(NC(=O)NC(=O)CN2CCCC2c2ccc3c(c2)OCCO3)cc1C (stereo not drawn) was read as proCasp7 act -7, procasp3 activ 4, FXN GAA850 act 0 and Neddyl block -12.
Screening CC1(C(=O)NCc2ccccc2)CSCC(=O)N1CCc1c[nH]c2ccccc12 (stereo not drawn) returned Neddyl block -5.
O=C(Nc1ccc(F)c(Cl)c1)C1Cc2c(-c3ccco3)ccnc2O1 (stereo not drawn) was read as FXN GAA850 act -1 and Neddyl block -5.
COc1ccc2oc(C(=O)OCC(=O)N(C)CC(=O)Nc3ccc(C)cc3)c(C)c2c1 was read as HIF activator 0, proCasp7 act -6, procasp3 activ 3, FXN GAA850 act -1, Calb FLC -22 and Neddyl block 41*.
CCCNC(=O)c1ccccc1NC(=O)c1ccc2c(=O)n3c(nc2c1)CCC3 was read as HIF activator 0, proCasp7 act -1, procasp3 activ 14, FXN GAA850 act 3, Calb FLC -2 and Neddyl block 46*.
For COc1ccc(C(CNC(=O)c2cc(S(=O)(=O)N3CCN(c4ccccc4)CC3)ccc2Cl)N(C)C)cc1 (stereo not drawn) the results were proCasp7 act 9, procasp3 activ 0, FXN GAA850 act -5 and Neddyl block 10.
Screening Cn1nccc1C(=O)N1CCCC(Nc2ccc(F)cc2)C1 (stereo not drawn) returned HIF activator 0, proCasp7 act -5, procasp3 activ -2, FXN GAA850 act 2, Calb FLC -1 and Neddyl block -4.
For CC(C)(C)c1ccc(C(=O)N2CCN(c3ccc(N4CCOCC4)nn3)CC2)cc1 the results were HIF activator 0, proCasp7 act -4, procasp3 activ 1, FXN GAA850 act 3, Calb FLC -5 and Neddyl block 52*.
For CCOC(=O)c1cnc2c(ccc3ccccc32)c1NCCO the results were HIF activator 1, proCasp7 act 3, procasp3 activ 8, FXN GAA850 act 0, Calb FLC 49 and Neddyl block 32.
Screening CCN1/C(=C/C(C)=C/c2sc3ccccc3[n+]2CC)Sc2ccccc21 returned HIF activator 0, proCasp7 act -29, procasp3 activ -35, FXN GAA850 act -12, Calb FLC 103* and Neddyl block -98.
`O=C(NCc1ccccc1)C1C(c2ccc3c(c2)OCO3)=Nc2ccccc2N1C(=O)c1ccco1` (stereo not drawn) gave Neddyl block 26.
Screening CSc1cccc2sc(NC(=O)C3=COCCO3)nc12 returned HIF activator 2, proCasp7 act 8, procasp3 activ 10, FXN GAA850 act 2, Calb FLC -7 and Neddyl block 52*.
`CCc1nc2c(OCCOc3ccc(F)cc3)cccn2c1N(C)C(=O)C(C)C` gave FXN GAA850 act -1 and Neddyl block -1.

Screening results from PubChem BioAssay.
